{"source": "paper PMC6424611", "about": "(Journal of molecular biology, 2019)", "key": {"RhoA": {"tested_on": "RhoA", "experiment": "G-LISA RhoA activation assay", "assay_type": "cell-based", "conditions": "ARHGEF12 mutants, n=4"}, "ARHGEF12": {"tested_on": "ARHGEF12", "experiment": "NanoBiT protein-protein interaction assay", "assay_type": "cell-based, human", "conditions": "RSK1–ARHGEF12 sensor, 20 ng/ml EGF, serum-starved HEK293T, 60 min", "in_short": "(§1)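 Full-length RSK1 (N-terminal SmBiT) is paired with an N-terminal LgBiT fusion of the partner: ARHGEF12 isoform 2, GOPC isoform 2, PARD3B 1–913, or SYNJ2BP. Sensors are transiently co-expressed in HEK293T cells, which are serum-starved for 20 h from 4 h post-transfection and assayed with Nano-Glo at 24 h. Steady-state signal is referenced to the wild-type pair. For the EGF response (20 ng/ml, 60 min), signal is normalized to initial luminescence and to unstimulated furimazine decay. At least 6 replicates.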"}, "GOPC": {"tested_on": "GOPC", "experiment": "NanoBiT protein-protein interaction assay", "assay_type": "cell-based, human", "conditions": "RSK1–GOPC sensor, 20 ng/ml EGF, serum-starved HEK293T, 60 min", "in_short": "as §1"}, "PARD3B": {"tested_on": "PARD3B", "experiment": "NanoBiT protein-protein interaction assay", "assay_type": "cell-based, human", "conditions": "RSK1–PARD3B sensor, 20 ng/ml EGF, serum-starved HEK293T, 60 min", "in_short": "as §1"}, "MAGI1": {"tested_on": "MAGI1", "experiment": "NanoBiT protein-protein interaction assay", "assay_type": "cell-based, human", "conditions": "RSK1–MAGI1 sensor, 20 ng/ml EGF, serum-starved HEK293T, 60 min", "in_short": "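Full-length RSK1 (N-terminal SmBiT) is co-expressed with full-length MAGI1–LgBiT in HEK293T cells by FuGene HD transfection, then serum-starved for 20 h in CO2-independent medium. Cells are read with Nano-Glo 24 h post-transfection. Steady-state luminescence of mutant sensors is referenced to the wild-type pair. For the 20 ng/ml EGF response, signal is followed for 60 min and normalized to initial luminescence and to furimazine decay in unstimulated cells. At least 6 biological replicates.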"}, "SYNJ2BP": {"tested_on": "SYNJ2BP", "experiment": "NanoBiT protein-protein interaction assay", "assay_type": "cell-based, human", "conditions": "RSK1–SYNJ2BP sensor, 20 ng/ml EGF, serum-starved HEK293T, 60 min", "in_short": "as §1"}, "ERK2": {"tested_on": "ERK2", "experiment": "NanoBiT protein-protein interaction assay", "assay_type": "cell-based", "conditions": "RSK1–ERK2 sensor, 20 ng/ml EGF, serum-starved HEK293T, 60 min", "in_short": "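Full-length RSK1 carries an N-terminal SmBiT tag, and full-length ERK2 is fused to LgBiT. HEK293T cells (DMEM, 10% FBS) are seeded at 2×10^4/well 24 h before FuGene HD co-transfection, then starved for 20 h in CO2-independent medium from 4 h post-transfection. After 20 ng/ml EGF, Nano-Glo luminescence is followed for 60 min and normalized to initial signal and to furimazine decay in unstimulated cells. At least 6 biological replicates.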"}, "ARHGEF12 PDZ": {"molecular_target": "T1, ARHGEF12 PDZ (Homo sapiens, UniProt Q9NZN5)", "T1 sequence (Q9NZN5 72-151 limits assumed)": "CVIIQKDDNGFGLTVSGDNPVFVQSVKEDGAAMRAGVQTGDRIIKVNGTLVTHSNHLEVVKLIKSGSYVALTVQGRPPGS", "experiment": "holdup assay", "assay_type": "binding", "conditions": "words", "in_short": "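Automated holdup against N-terminally biotinylated (TTDS linker) RSK1 725–735 peptides, unphosphorylated and phosphorylated, in triplicate. PDZome v2 clones were codon-optimized and expressed in E. coli, with soluble lysate adjusted to ~4 μM. BI is the PDZ fraction depleted from the fluid phase.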"}, "GRID2IP-2 PDZ [1]": {"molecular_target": "T2, GRID2IP-2 PDZ (Homo sapiens, UniProt A4D2P6)", "T2 sequence (A4D2P6 279-356 limits assumed)": "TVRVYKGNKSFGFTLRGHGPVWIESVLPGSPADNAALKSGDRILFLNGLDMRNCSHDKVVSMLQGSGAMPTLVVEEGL", "experiment": "holdup assay", "assay_type": "binding", "conditions": "words; GRID2IP", "in_short": "(§2)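 Automated holdup in triplicate measured biotinylated (N-terminal TTDS linker) RSK1 725–735 peptides, unphosphorylated or phosphorylated, against E. coli-expressed PDZome v2 domains. Soluble lysate was adjusted to ~4 μM, giving 255 domains for the unphosphorylated and 252 for the phosphorylated peptide. Binding intensity (BI) is the fraction of PDZ depleted from the fluid phase. BI 0.2 was the high-confidence threshold.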"}, "PARD3B-1 PDZ [2]": {"molecular_target": "T3, PARD3B-1 PDZ (Homo sapiens, UniProt Q8TEW8)", "T3 sequence (Q8TEW8 201-289 limits assumed)": "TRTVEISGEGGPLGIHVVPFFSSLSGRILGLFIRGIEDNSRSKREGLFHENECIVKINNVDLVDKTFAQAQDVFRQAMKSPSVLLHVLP", "experiment": "holdup assay", "assay_type": "binding", "conditions": "words; PARD3B", "in_short": "as §2"}, "SNX27 PDZ [3]": {"molecular_target": "T4, SNX27 PDZ (Homo sapiens, UniProt Q96L92)", "experiment": "holdup assay", "assay_type": "binding", "conditions": "words"}, "[4]": {"tested_on": "first PDZ domain of NHERF (EBP50)", "experiment": "holdup assay", "assay_type": "binding, human"}, "[5]": {"tested_on": "first PDZ domain of Scribble", "experiment": "holdup assay", "assay_type": "binding, human"}, "GRID2IP-2 PDZ [6]": {"molecular_target": "T2, GRID2IP-2 PDZ", "experiment": "surface plasmon resonance", "assay_type": "binding", "conditions": "internal standard; biotinylated HPV16 E6 peptide immobilized; steady state", "in_short": "(§3)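 Biacore SPR on a CM5 chip. Streptavidin was immobilized by EDC coupling, then biotinylated HPV16 E6 peptide was captured and extensively washed. Tandem Ni/MBP-purified MBP-PDZ domains were then injected. The E6 peptide served as an internal standard.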"}, "PDZD7-3 PDZ": {"molecular_target": "T5, PDZD7-3 PDZ (Homo sapiens, UniProt Q9H5P4)", "T5 sequence (Q9H5P4 862-934 limits assumed)": "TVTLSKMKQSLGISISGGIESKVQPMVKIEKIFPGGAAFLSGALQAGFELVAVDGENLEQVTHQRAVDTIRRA", "experiment": "surface plasmon resonance", "assay_type": "binding", "conditions": "internal standard; biotinylated HPV16 E6 peptide immobilized; steady state", "in_short": "as §3"}, "MAST1 PDZ": {"molecular_target": "T6, MAST1 PDZ (Homo sapiens, UniProt Q9Y2H9)", "T6 sequence (Q9Y2H9 967-1055 limits assumed)": "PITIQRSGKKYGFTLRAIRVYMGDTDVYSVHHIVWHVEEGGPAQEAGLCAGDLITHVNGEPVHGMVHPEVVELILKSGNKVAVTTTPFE", "experiment": "surface plasmon resonance", "assay_type": "binding", "conditions": "internal standard; biotinylated HPV16 E6 peptide immobilized; steady state", "in_short": "as §3"}, "GOPC PDZ": {"molecular_target": "GOPC PDZ (Homo sapiens, UniProt Q9HD26)", "experiment": "surface plasmon resonance", "assay_type": "binding", "conditions": "internal standard; biotinylated HPV16 E6 peptide immobilized; steady state"}, "GORASP2 PDZ": {"molecular_target": "GORASP2 PDZ", "experiment": "surface plasmon resonance", "assay_type": "binding, human", "conditions": "internal standard; biotinylated HPV16 E6 peptide immobilized; steady state", "in_short": "as §3"}, "PARD3B-1 PDZ [7]": {"molecular_target": "T3, PARD3B-1 PDZ", "experiment": "surface plasmon resonance", "assay_type": "binding", "conditions": "internal standard; biotinylated HPV16 E6 peptide immobilized; steady state", "in_short": "as §3"}, "HTRA1 PDZ": {"molecular_target": "HTRA1 PDZ (Homo sapiens, UniProt Q92743)", "sequence (Q92743 365-467 limits assumed)": "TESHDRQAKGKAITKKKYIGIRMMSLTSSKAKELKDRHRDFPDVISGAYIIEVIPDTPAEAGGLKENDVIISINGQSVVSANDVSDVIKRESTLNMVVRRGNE", "experiment": "surface plasmon resonance", "assay_type": "binding", "conditions": "internal standard; biotinylated HPV16 E6 peptide immobilized; steady state", "in_short": "as §3"}, "SNTG2 PDZ": {"molecular_target": "T7, SNTG2 PDZ (Homo sapiens, UniProt Q9NY99)", "T7 sequence (Q9NY99 73-156 limits assumed)": "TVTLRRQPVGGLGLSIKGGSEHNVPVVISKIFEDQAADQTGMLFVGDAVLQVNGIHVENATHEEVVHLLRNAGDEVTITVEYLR", "experiment": "surface plasmon resonance", "assay_type": "binding", "conditions": "internal standard; biotinylated HPV16 E6 peptide immobilized; steady state", "in_short": "as §3"}, "SNX27 PDZ [8]": {"molecular_target": "T4, SNX27 PDZ", "experiment": "surface plasmon resonance", "assay_type": "binding", "conditions": "internal standard; biotinylated HPV16 E6 peptide immobilized; steady state"}}, "note": "Where no end group is shown, it is not given here. The star is where a group is joined. Biotin = O=C1N[C@H]2[C@H](CS[C@H]2CCCCC(=O)*)N1; TTDS = NCCCOCCOCCOCCCNC(=O)CCC(=O)*"}
{"molecule": "S1288E: ARHGEF12 mutant mimicking the RSK1 phosphorylation site", "values": [{"measurement": "decrease of RhoA signal by ARHGEF12 mutation", "setting": "RhoA", "result": 20, "unit": "%"}]}
{"molecule": "EGF: epidermal growth factor (Sigma-Aldrich), 20 ng/ml (NSDSECPLSHDGYCLHDGVCMYIEALDKYACNCVVGYIGERCQYRDLKWWELR; UniProt P01133 971-1023, looked up)", "values": [{"measurement": "change in luminescence after EGF", "setting": "ARHGEF12", "result": "decrease in luminescence"}, {"measurement": "change in luminescence after EGF", "setting": "GOPC", "result": "decrease in luminescence"}, {"measurement": "change in luminescence after EGF", "setting": "PARD3B", "result": "did not show any change"}, {"measurement": "change in luminescence after EGF", "setting": "MAGI1", "result": "decrease in luminescence"}, {"measurement": "change in luminescence after EGF", "setting": "SYNJ2BP", "result": "increased luminescence"}, {"measurement": "change in luminescence after EGF", "setting": "ERK2", "result": "time-modulated decrease of the luminescence signal"}]}
{"molecule": "RSK1 PBM: PDZ binding motif of the RSK1 C-terminal tail ({Biotin-TTDS}-RRVRKLPSTTL)", "values": [{"measurement": "effect of phosphorylation on binding", "setting": "ARHGEF12 PDZ", "result": "mostly eliminated"}, {"measurement": "effect of phosphorylation on binding", "setting": "GRID2IP-2 PDZ [1]", "result": "mostly eliminated"}, {"measurement": "affinity to both states of the RSK1 PBM", "setting": "PARD3B-1 PDZ [2]", "result": "comparable affinities to both states"}, {"measurement": "effect of phosphorylation on binding", "setting": "SNX27 PDZ [3]", "result": "promoted by phosphorylation"}, {"measurement": "interaction detected", "setting": "[4]", "result": "did not detect any interaction"}, {"measurement": "BI", "setting": "[5]", "result": "0.17–0.18"}]}
{"molecule": "CC(C)C[C@H](NC(=O)[C@H](CCC(N)=O)NC(=O)[C@@H](NC(=O)[C@H](CCC(=O)O)NC(=O)[C@H](CCCNC(=N)N)NC(=O)[C@H](CCCNC(=N)N)NC(=O)[C@@H](NC(=O)[C@H](CCCNC(=N)N)NC(=O)[C@H](CO)NC(=O)[C@@H](N)CO)[C@@H](C)O)[C@@H](C)O)C(=O)O", "note": "[HPV16 E6]", "values": [{"measurement": "KD, SPR, HPV16 E6", "setting": "GRID2IP-2 PDZ [6]", "result": "no binding"}, {"measurement": "KD, SPR, HPV16 E6", "setting": "PDZD7-3 PDZ", "result": "no binding"}, {"measurement": "KD, SPR, HPV16 E6", "setting": "MAST1 PDZ", "result": "no binding"}, {"measurement": "KD, SPR, HPV16 E6", "setting": "GOPC PDZ", "result": "no binding"}, {"measurement": "KD, SPR, HPV16 E6", "setting": "GORASP2 PDZ", "result": "no binding"}, {"measurement": "KD, SPR, HPV16 E6", "setting": "PARD3B-1 PDZ [7]", "result": "no binding"}, {"measurement": "KD, SPR, HPV16 E6", "setting": "HTRA1 PDZ", "result": "no binding"}, {"measurement": "KD, SPR, HPV16 E6", "setting": "SNTG2 PDZ", "result": "no binding"}, {"measurement": "KD, SPR, HPV16 E6", "setting": "SNX27 PDZ [8]", "result": "no binding"}]}
